High-throughput results deposited in PubChem by several laboratories.
A selection: hits, their analogues and other compounds. The true share with any hit is near 2.6%.
core dimer inh: inhibitors of HCV core protein dimerization, primary screen, biochemical, TR-FRET, high-throughput. TR-FRET GST/Flag-core106 dimerization, 1536-well. inhibition, % at 5 µM. actives 0.33% (n = 300,000);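 active = inhibition above the mean of all tested compounds plus 3 SD, set per screening campaign, cut at about 45% in these data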
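Assay system: GST-tagged and Flag-tagged HCV core protein residues 1-106 / Times: compound-protein-antibody incubation 4 h at 22.5 °C / Signal: time-resolved FRET, ex 340 nm, em 617 and 671 nm / Evaluation: % inhibition based on acceptor/donor emission ratio / Benchmarks: wells lacking GST-core106 and wells with excess unlabelled core106 / Repeats: singlicate, one well per compound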
rCAG RNA binder: binders of r(CAG) RNA repeats, primary screen, biochemical, fluorescence | actives 1.3% (n = 370,000) | r(CAG) RNA repeat, TO-PRO-1 dye displacement fluorescence | AID 651821, 2012 | inhibition, % at 3 µM;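 active = inhibition above the plate cutoff, the mean of all test compounds on that plate plus 3 SD, cut at about 35% in these data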;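 note: 0% = DMSO alone and 100% = 100 µM mitoxantrone as full dye displacement; higher means more dye released from RNA so lower well fluorescence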
ABHD5-PLIN5 inh: ABHD5-PLIN5 interaction inhibitors, primary screen, cell lysate, split luciferase complementation, luminescence. Perilipin-5 (Homo sapiens) + 1-acylglycerol-3-phosphate O-acyltransferase ABHD5 (Homo …. actives 0.78% (n = 360,000). AID 602281, 2012. Split G. princeps luciferase complementation, 4 h. inhibition, % at 4 µM;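 active = inhibition above the mean inhibition across every tested compound plus 3 SD, cut at about 22% in these data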;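 note: 0% = DMSO only wells and the 100% control is not disclosed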
NadD block: inhibitors of S. aureus NadD, primary screen, biochemical, colorimetric, uHTS. inhibition, % at 20 µM. actives 0.78% (n = 360,000). purified NadD enzyme, colorimetric absorbance read-out; in the data active = inhibition above about 26%
rCAG binder conf: small molecules binding CAG repeat RNA – biochemical, fluorescence, confirmation | shares compounds with rCAG RNA binder | r(CAG) RNA repeat, TO-PRO-1 dye displacement fluorescence | inhibition, % at 3 µM | actives 70% (n = 4,300) | AID 652065, 2013;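 active = inhibition above a per-plate cutoff, the mean inhibition of sample wells plus 3 SD, cut at about 35% in these data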;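 note: loss of TO-PRO-1 fluorescence as compound displaces dye from 1x1 AA loop RNA; 0% = DMSO only wells and 100% = 100 µM mitoxantrone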
DNA CAG counter: displacement of TO-PRO-1 from CAG DNA duplex, counter-screen for rCAG RNA repeat binder project, biochemical, fluorescence, TO-PRO-1 dye, d(CAG) DNA oligo | shares compounds with rCAG RNA binder | d(CAG) DNA oligo TO-PRO-1 dye displacement | inhibition, % at 3 µM | actives 94% (n = 4,300) | AID 652068, 2013;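 active = inhibition above its plate's cutoff, the mean test-well inhibition plus 3 SD, cut at about 4.8% in these data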;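 note: 0% = DNA dye mix with DMSO and 100% = 100 µM mitoxantrone; hits displace the dye from DNA and so lower well fluorescence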
Active calls of the source: *; . = not tested or not shown.

SMILES | core dimer inh | rCAG RNA binder | ABHD5-PLIN5 inh | NadD block | rCAG binder conf | DNA CAG counter
C=CCSc1nnc(-c2ccccc2NC(=O)CC)c(=O)[nH]1 | 2 | 51* | -6 | -2 | 5 | 2
CCCc1cc(=O)[nH]c(Nc2ccc(OC)c(Cl)c2)n1 | -12 | 36* | -13 | -1 | 9 | 11*
C[C@@H]1CNCCN1c1ccc(N2CCN(Cc3ccccc3)[C@@H](C)C2)c(C#N)c1 | . | 5 | . | . | . | .
Cc1ccc(C2C(C#N)=C(N)Oc3n[nH]c(-c4ccccc4)c32)o1 (configuration not stated) | -9 | 41* | -56 | 13 | 40* | 20*
Cc1cc(/C=C2\SC(=S)NC2=O)c(C)n1C | 0 | 51* | -12 | 35* | 22 | 7.9*
COC(=O)[C@H](C(C)C)N(CCCc1cn(Cc2ccccc2)nn1)S(=O)(=O)c1ccccc1Br | . | 3 | . | . | . | .
Cc1ccc(-n2c(SCC(=O)Nc3ccc(Cl)cc3)nc(O)cc2=O)cc1 | 1 | 37* | 5 | -1 | 25 | 10*
C#CCN(C[C@H]1[C@H](OC(=O)NCCCCCC)[C@H](OC(=O)NCCCCCC)CN(C(=O)OC(C)C)N1C(=O)OC(C)C)S(=O)(=O)c1ccc(C)cc1 | . | 11 | . | . | . | .
O=c1ccn(C2CC(O)C(COC(c3ccccc3)(c3ccccc3)c3ccccc3)O2)c(=O)[nH]1 (configuration not stated) | . | 2 | . | . | . | .
O=C(Nc1ccncc1)c1cc(-c2ccccn2)nc2ccccc12 | 5 | 1 | 5 | 5 | . | .
Cc1[nH]c2ccc(OC(F)(F)F)cc2c1CCN1C(=O)c2ccc(C(=O)O)cc2C1=O | 0 | 48* | 4 | -2 | 44* | 13*
O=S(=O)(/N=C(/NS(=O)(=O)c1ccccc1)c1ccccc1)c1ccccc1 | -3 | 10 | 4 | -5 | . | .
CC(C)(C)NC(=O)C1c2ccccc2OCC(=O)N1Cc1ccco1 (configuration not stated) | . | 2 | 2 | -3 | . | .
COC(=O)N1CCCC1c1cccc2[nH]cc(C)c12 (configuration not stated) | . | 2 | . | . | . | .
CC(=O)Nc1ccc(S(=O)(=O)Nc2nc3ccccc3nc2Nc2ccccc2)cc1 | -4 | 47* | -1 | 8 | 40* | 9.6*
COc1cc(/C=C2\C(=N)N3N=C(C)SC3=NC2=O)cc(OC)c1OCCOc1ccccc1C | 8 | 14 | -3 | 3 | . | .
COc1ccc(NC(=O)CSc2nc(O)cc(=O)n2C)cc1 | 1 | 33 | -9 | -5 | . | .
O=C(O)C1=CC[C@@H](c2ccc(Cl)cc2)N(S(=O)(=O)c2ccc(Cl)cc2)[C@H]1c1ccc(Br)cc1 | . | 85* | 2 | 12 | 88* | 58*
COc1cc(/C=C2/CCC/C(=C\c3cc(O)c(OC)c(Cl)c3)C2=O)cc(Cl)c1O | 50* | 38* | 9 | 50* | 30 | 10*
CCn1c(COc2ccc3ccccc3c2C)nnc1SCC(=O)Nc1cccc(C(=O)O)c1 | 7 | 68* | 14 | 3 | 60* | 27*
Nc1ccccc1C(=O)/C=C/c1ccc2c(c1)OCO2 | 0 | 2 | 1 | -4 | . | .
NS(=O)(=O)c1cccc(NC(=O)c2ccccc2NS(=O)(=O)c2ccc(F)cc2)c1 | -12 | 38* | -9 | 2 | 38* | 12*
CCCCn1nnnc1C(c1ccccc1)N1CCN(c2ccc(C(F)(F)F)cn2)CC1 (configuration not stated) | . | 1 | -7 | -3 | . | .
CCOc1ccc(NC(=O)CN(C)C(=O)C2CC(=O)N(CCc3ccc(OC)c(OC)c3)C2)cc1OCC (configuration not stated) | . | 3 | 2 | 4 | . | .
O=C(N/N=C/c1c(O)n(Cc2ccco2)c(=O)[nH]c1=O)c1ccccc1 | -2 | 50* | 5 | -1 | 30 | 11*
SMILES | core dimer inh | rCAG RNA binder | ABHD5-PLIN5 inh | NadD block | rCAG binder conf | DNA CAG counter
CC(C)(C)OC(=O)/C=C/[C@H](CCCCl)Sc1ccc(C(C)(C)C)cc1 | . | 1 | . | . | . | .
Cc1nn(-c2ccccc2)c(Cl)c1/C=N/NS(=O)(=O)c1ccc(Br)cc1 | 11 | 48* | -8 | 2 | 42* | 11*
COc1ccc(/C=C/c2c(-c3ccc(OC)cc3)oc3ccc(-c4ccc(OC)cc4)cc23)cc1 | -12 | 4 | -4 | 16 | . | .
CC(c1ccccc1)c1nnc(NC(=O)Nc2ccccc2F)s1 (configuration not stated) | . | 10 | -3 | -1 | . | .
Clc1ccc(OCCCNCc2ccccc2)c(Br)c1 | -2 | 3 | 0 | -1 | . | .
O=C(CCN1C(=O)/C(=C\c2ccccc2F)SC1=S)Nc1ccc(C(=O)O)c(O)c1 | 26 | 94* | 3 | 16 | 84* | 60*
COc1cc(-c2cc(-c3ccccc3)nc(SCC(=O)O)c2C#N)cc(OC)c1OC | 11 | 41* | 1 | 1 | 50* | 17*
NS(=O)(=O)c1cc(C(=O)NC2CCSc3ccccc32)ccc1Cl (configuration not stated) | 32 | 80* | -3 | 19 | 81* | 49*
O=C(O)c1ccccc1C(=O)c1ccc(Sc2ccc(Cl)cc2)c([N+](=O)[O-])c1 | 17 | 64* | -4 | 7 | 71* | 32*
COc1ccc(NC(=O)Nc2nnc(CC(=O)Nc3ccccc3)s2)cc1 | -2 | 42* | 3 | 0 | 16 | 15*
COc1ccc(/C=N/n2c(-c3ccccc3)n[nH]c2=S)cc1 | 14 | 11 | -1 | 11 | . | .
Nc1ccccc1Sc1ccc(C(=O)c2ccccc2C(=O)O)cc1[N+](=O)[O-] | 0 | 64* | -12 | 9 | 48* | 15*
Cc1c(COc2ccc3ccccc3c2)nnn1CC(=O)NS(=O)(=O)c1ccccc1C(F)(F)F | . | 70* | 3 | 1 | 64* | 26*
Cc1ccc(NS(=O)(=O)c2ccccc2)c(NS(=O)(=O)c2ccccc2)c1 | . | 49* | -2 | -9 | 48* | 13*
Cc1ccc(CNC(=O)C2CC(c3cccc(F)c3)=NO2)cc1 (configuration not stated) | -14 | -3 | 1 | -9 | . | .
C[C@@H]1CN([C@H](C)CO)C(=O)CCCn2cc(nn2)CO[C@H]1CN(C)C(=O)OCc1ccccc1 | . | -2 | 2 | -5 | . | .
CC(C)C(=O)NC(NC(=S)Nc1ccc(S(N)(=O)=O)cc1)C(Cl)(Cl)Cl (configuration not stated) | -4 | 46* | -1 | 0 | 4 | 2
